Data on 9 molecules can be found in ChEMBL document CHEMBL1124588, “Synthesis and evaluation of N,N-di-n-propyltetrahydrobenz[f]indol-7-amine and related congeners as dopaminergic agonists” (J Med Chem, 1989).

For test [1], the target named is D(2) dopamine receptor (Rattus norvegicus) (UniProt P61169). As to the kind of experiment: Dopamine D2 agonistic activity (2 mg/kg) as plasma prolactin level in reserpinized rats. Format: functional, organism-based. The gist of the method: (§1)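 Male Sprague-Dawley rats were given reserpine 15 mg/kg ip as an aqueous suspension 18 h before dosing. Compound in 10% ethanol was given ip; controls received saline. Rats were killed 1 h later and blood was allowed to clot. Serum prolactin was measured by NIAMD radioimmunoassay as ng NIAMD-prolactin-PR-1/mL and expressed as percent change versus control.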

Test [2] has the same target. Put plainly: Dopamine D2 agonistic activity (2 mg/kg) as percent change in prolactin level in reserpinized rats. It counts as functional, organism-based. The method, boiled down: as §1
Test [3] shares this target. The conditions noted are these: Plasma.

SMILES strings stand for the structures.

Chain of D(2) dopamine receptor (Rattus norvegicus) (P61169 whole entry): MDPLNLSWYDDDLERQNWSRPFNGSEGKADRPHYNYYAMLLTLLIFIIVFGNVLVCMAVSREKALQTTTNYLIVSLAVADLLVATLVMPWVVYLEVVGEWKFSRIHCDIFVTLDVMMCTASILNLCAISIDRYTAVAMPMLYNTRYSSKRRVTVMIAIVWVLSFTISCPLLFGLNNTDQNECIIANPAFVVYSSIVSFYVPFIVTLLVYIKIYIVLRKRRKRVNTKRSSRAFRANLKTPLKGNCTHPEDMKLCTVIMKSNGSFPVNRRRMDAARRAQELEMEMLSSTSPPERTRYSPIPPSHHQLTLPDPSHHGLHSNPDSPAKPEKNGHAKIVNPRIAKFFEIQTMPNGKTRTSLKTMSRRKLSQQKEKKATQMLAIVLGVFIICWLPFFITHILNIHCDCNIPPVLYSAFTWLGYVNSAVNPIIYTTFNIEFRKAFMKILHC

In test [1], `CCCN(CCC)C1CCc2ccc(NC(C)=O)cc2C1` (configuration not stated) yielded a PRL of 38.9 ng/mL. The Change in test [2] was -19%.
On the same counts, the results for `CCCN(CCC)CCc1ccc2cc[nH]c2c1` are 51.2 ng/mL and 0%.
The molecule `CCCN(CCC)C1CCc2cc3cc[nH]c3cc2C1` (configuration not stated) displayed a PRL in test [1] of 30.6 ng/mL. The Change in test [2] is -37%.
Consider `CCCN(CCC)CCc1cccc(NC(=O)C(F)(F)F)c1`, for which the PRL in test [1] was determined as 36.8 ng/mL. In addition, the Change in test [2] was -21%.
In test [1], `CCCN(CCC)CCc1cccc(NS(C)(=O)=O)c1` yielded a PRL of 12.6 ng/mL. Also, the Change in test [2] was -76%.
For `CCCN(CCC)C1CCc2ccc(NS(C)(=O)=O)cc2C1` (configuration not stated), in that order: 28.3 ng/mL and -41%.
For `CCCN(CCC)CCc1cccc(NC(C)=O)c1`, in that order: 36.9 ng/mL and -19%.
For `CCCN(CCC)CCc1cccc2[nH]ccc12`, in that order: 5 ng/mL and -69%.
As for `CCCN(CCC)C1CCc2ccc3[nH]ccc3c2C1` (configuration not stated), the PRL in test [3] came to 3.8 ng/mL.
